The target in test [1] is T1, Inosine-5'-monophosphate dehydrogenase 2 (Homo sapiens, UniProt P12268). Briefly: In vitro inhibition of Inosine-5'-monophosphate dehydrogenase 2. The method, boiled down:
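Human type II IMPDH purified from E. coli expressing the gene; 40 nM enzyme, 400 µM IMP, 2 mM DTT in 0.1 M Tris, 0.1 M KCl, 3 mM EDTA pH 8.0; final DMSO 2.5%. Started with NAD (final 400 µM); after 2 h at 25 °C, NADH read at 340 nm.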

For the next test, the system named is CCRF-CEM. Briefly: Inhibitory concentration against human T-lymphoblast CEM cell line (ATCC) by CEM proliferation assay. It is filed as functional, cell-based. In short, it runs like this:
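CEM human T-lymphoblasts in RPMI 1640 with 10% heat-inactivated FBS plus penicillin/streptomycin, seeded 3000 cells/well with 0.5% DMSO. Compounds tested in triplicate from 10 uM top final concentration, 3-fold serial dilutions. Cells held 72 h in 5% CO2 humidified atmosphere. Viability measured by Alamar Blue (10% v/v, final 5 h), fluorescence at 530/590 nm.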

Test [2] has as its target T1, Inosine-5'-monophosphate dehydrogenase 2. The experiment in a line: The compound was tested for it's in vitro inhibitor potency against inosine monophosphate dehydrogenase II (IMPDH II). In short, it runs like this: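 Human type II IMPDH purified from E. coli expressing the gene; 40 nM enzyme, 400 µM IMP, 2 mM DTT in 0.1 M Tris, 0.1 M KCl, 3 mM EDTA pH 8.0; final DMSO 2.5%. Started with NAD (final 400 µM); after 2 h at 25 °C, NADH read at 340 nm. IC50 for 50% inhibition of NADH accumulation from 4-parameter logistic fit.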

What is called IC50 is the midpoint of a concentration-inhibition curve. Low readings indicate higher potency, high ones lower potency. `COc1cc(N/C(=N/c2cccc(CO)c2)NC#N)ccc1-c1cnco1` registered a 50% inhibitory concentration (IC50) in test [1] of 280 nM.
Same read-out and setting: in the case of `COc1cc(NC(=NC#N)Nc2cccc(CNC(=O)NCC3CCCO3)c2)ccc1-c1cnco1` (stereo not drawn) it was 180 nM.
The same measure, in the same setting: the figure for `CCOC(=O)N=C(Nc1cccc(C)c1)Nc1ccc(-c2cnco2)c(OC)c1` is 740 nM.
`COc1cc(NC(=NC#N)Nc2cccc(CNC(=O)O[C@H]3CCOC3)c2)ccc1-c1cnco1` showed an IC50 in test [1] of 340 nM.
With `COc1cc(N/C(=N/c2cccc(C/N=C(\NC#N)Oc3ccccc3)c2)NC#N)ccc1-c1cnco1`, the values for the half-maximal inhibitory concentration (IC50) (with CCRF-CEM; in test [1]) were 410 nM and 16 nM, respectively.
Regarding `CN/C(=N\c1ccc(-c2cnco2)c(OC)c1)Nc1cccc(C)c1`, the IC50 in test [1] was > 3000 nM.
Same read-out and setting: the figure for `COc1cc(N/C(=N/C#N)Nc2ccc(C)cc2)ccc1-c1cnco1` is 1500 nM.
On to `COc1cc(NC(=NC#N)Nc2ccccn2)ccc1-c1cnco1`, for which the IC50 in test [1] was determined as 340 nM.
In the case of `COc1cc(N/C(=N/C#N)Nc2cccc(CNC(=O)OCC3CCOC3)c2)ccc1-c1cnco1` (stereo not drawn), the half-maximal inhibitory concentration (IC50) in test [2] came out at 110 nM.
`COc1cc(NC(=NC#N)Nc2ccccc2C)ccc1-c1cnco1` yielded a half-maximal inhibitory concentration (IC50) in test [1] of 2200 nM.
Consider `COc1cc(N=C(NC(C)=O)Nc2cccc(C)c2)ccc1-c1cnco1`, for which the half-maximal inhibitory concentration (IC50) in test [1] was > 1000 nM.
In turn, `COc1cc(NC(=O)Nc2cccc(C)c2)ccc1-c1cnco1` returned a 50% inhibitory concentration (IC50) in test [1] of 19 nM.
In test [1], `COc1cc(NC(=NC#N)Nc2ccccc2)ccc1-c1cnco1` gave a 50% inhibitory concentration (IC50) of 250 nM.
Compound `CON/C(=N\c1ccc(-c2cnco2)c(OC)c1)Nc1cccc(C)c1` displayed an IC50 in test [1] of 660 nM.
Same read-out and setting: the figure for `COc1cc(N/C(=N/c2cccnc2)NC#N)ccc1-c1cnco1` is 320 nM.
Compound `COc1cc(NC(=NC#N)NCc2cccc(C)c2)ccc1-c1cnco1` registered an IC50 in test [1] of 1100 nM.
Still for that read-out and setting: the figure for `COc1cc(NC(=NC#N)Nc2cccc(C)c2)ccc1-c1cnco1` is 240 nM.
On to `COc1cc(N=C(N)Nc2cccc(C)c2)ccc1-c1cnco1`, for which, in test [2], the IC50 is > 3000 nM.
In test [1], `COc1cc(NC(=N)NC#N)ccc1-c1cnco1` displayed a 50% inhibitory concentration (IC50) of 330 nM.
With `COc1cc(N=C(N)NC(=O)c2ccccc2)ccc1-c1cnco1`, the IC50 in test [1] is 800 nM.
Still for that read-out and setting: the figure for `CCCCNC(=O)c1cccc(NC(=NC#N)Nc2ccc(-c3cnco3)c(OC)c2)c1` is 130 nM; for `COc1cc(NC(=NC#N)Nc2cccc(OCCOc3ccccc3)c2)ccc1-c1cnco1` it is 380 nM.

The values are drawn from ChEMBL document CHEMBL1135865, “Novel guanidine-based inhibitors of inosine monophosphate dehydrogenase” (Bioorg Med Chem Lett, 2002).
